ChEMBL document CHEMBL3763060, “Synthesis and evaluation of analogs of the phenylpyridazinone NPD-001 as potent trypanosomal TbrPDEB1 phosphodiesterase inhibitors and in vitro trypanocidals” (Bioorg Med Chem, 2016)
≈ marks a conversion by molar mass, not a printed value.

How the values were obtained:
[1] = Solubility of compound in 0.05 M phosphate buffer at pH 7.4; assay type: physicochemical
[2] = Selectivity ratio of IC50 for Trypanosoma brucei recombinant PDEB1 to IC50 for full length human recombinant PDE4B1
[3] = test system: Trypanosoma brucei brucei; assay: Antitrypanosomal activity against suramin-sensitive Trypanosoma brucei brucei Squib427 assessed as inhibition of parasite growth; assay type: functional, organism-based
Method in brief: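 Bloodstream-form trypomastigotes of Squib-427 were grown at 37 °C and 5% CO₂ in Hirumi-9 medium with 10% FCS. Compounds came from 20 mM DMSO stocks, pre-diluted 2- or 4-fold serially in DMSO, then diluted in demineralized water; final DMSO was <1%. Results were reported as −logEC₅₀ with n = 2.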

[4] = biological target: T1, Class 1 phosphodiesterase PDEB1 (Trypanosoma brucei, UniProt Q8WQX9); assay: Inhibition of recombinant Trypanosoma brucei PDEB1 using [3H]-cAMP as substrate after 15 mins by scintillation proximity assay
T1 sequence (Q8WQX9 whole entry): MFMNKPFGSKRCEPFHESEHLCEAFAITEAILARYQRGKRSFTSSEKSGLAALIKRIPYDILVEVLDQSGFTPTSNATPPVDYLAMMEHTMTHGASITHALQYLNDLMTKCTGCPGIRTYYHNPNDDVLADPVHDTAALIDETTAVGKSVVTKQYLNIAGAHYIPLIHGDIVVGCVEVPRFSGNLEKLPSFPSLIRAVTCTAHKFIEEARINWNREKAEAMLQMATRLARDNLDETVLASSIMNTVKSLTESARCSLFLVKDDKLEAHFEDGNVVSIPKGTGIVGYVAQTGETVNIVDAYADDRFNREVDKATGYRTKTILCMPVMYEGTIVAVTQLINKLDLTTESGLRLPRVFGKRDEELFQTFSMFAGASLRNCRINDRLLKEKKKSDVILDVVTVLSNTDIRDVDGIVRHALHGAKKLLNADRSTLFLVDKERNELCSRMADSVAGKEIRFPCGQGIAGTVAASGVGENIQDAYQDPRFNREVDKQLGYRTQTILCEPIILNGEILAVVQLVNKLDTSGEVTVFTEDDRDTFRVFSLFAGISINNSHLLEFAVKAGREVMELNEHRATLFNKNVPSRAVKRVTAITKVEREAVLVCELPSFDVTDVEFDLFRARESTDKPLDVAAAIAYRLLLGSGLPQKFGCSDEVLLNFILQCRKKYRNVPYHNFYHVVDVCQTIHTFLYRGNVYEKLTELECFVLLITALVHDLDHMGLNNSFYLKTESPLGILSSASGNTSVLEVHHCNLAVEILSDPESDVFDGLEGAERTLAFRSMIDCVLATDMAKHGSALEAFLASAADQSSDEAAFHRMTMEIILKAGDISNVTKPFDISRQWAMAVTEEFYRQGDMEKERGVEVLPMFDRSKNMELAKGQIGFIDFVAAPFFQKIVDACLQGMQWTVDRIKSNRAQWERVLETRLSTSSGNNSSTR
Method in brief: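 Inhibition of TbrPDEB1-mediated [³H]-cAMP hydrolysis was read by scintillation proximity assay. Each analog was run in at least two independent experiments.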

[5] = biological target: T2, 3',5'-cyclic-AMP phosphodiesterase 4B (Homo sapiens, UniProt Q07343); assay: Inhibition of full length human recombinant PDE4B1 using [3H]-cAMP as substrate by scintillation proximity assay
T2 sequence (Q07343 whole entry): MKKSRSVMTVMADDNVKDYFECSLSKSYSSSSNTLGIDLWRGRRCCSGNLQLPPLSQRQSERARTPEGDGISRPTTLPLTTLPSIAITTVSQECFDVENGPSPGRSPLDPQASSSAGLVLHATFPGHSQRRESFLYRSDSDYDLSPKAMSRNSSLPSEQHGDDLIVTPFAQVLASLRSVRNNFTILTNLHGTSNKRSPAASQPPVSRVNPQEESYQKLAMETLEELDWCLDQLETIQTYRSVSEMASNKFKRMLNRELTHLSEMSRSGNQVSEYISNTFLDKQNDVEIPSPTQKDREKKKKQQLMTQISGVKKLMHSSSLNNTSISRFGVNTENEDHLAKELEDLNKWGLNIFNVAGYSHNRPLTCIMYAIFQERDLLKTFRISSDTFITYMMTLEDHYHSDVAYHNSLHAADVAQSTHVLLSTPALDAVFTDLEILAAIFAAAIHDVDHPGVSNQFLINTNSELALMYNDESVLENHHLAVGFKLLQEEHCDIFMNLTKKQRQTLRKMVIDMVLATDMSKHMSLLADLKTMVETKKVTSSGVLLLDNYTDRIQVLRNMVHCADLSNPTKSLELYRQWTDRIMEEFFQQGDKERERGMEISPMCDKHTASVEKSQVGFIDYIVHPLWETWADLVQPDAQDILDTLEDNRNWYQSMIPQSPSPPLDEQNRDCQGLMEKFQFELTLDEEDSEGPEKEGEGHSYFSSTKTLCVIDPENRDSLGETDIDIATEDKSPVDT

[6] = Cytotoxicity against human MRC5 cells assessed as growth inhibition; assay type: cell-based
Method in brief: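 MRC-5 fibroblasts were grown at 37 °C and 5% CO₂ in Hirumi-9 medium with 10% FCS. Compounds came from 20 mM DMSO stocks, serially pre-diluted 2- or 4-fold in DMSO, then in demineralized water; final DMSO was <1%. Results were reported as −logCC₅₀ with n = 2.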

[7] = Selectivity index, ratio of CC50 for human MRC5 cells to EC50 for suramin-sensitive Trypanosoma brucei brucei Squib427; assay type: toxicity, cell-based; conditions: read-out: Ratio CC50/EC50
Method in brief: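 The index was calculated as CC₅₀ in MRC-5 fibroblasts divided by EC₅₀ against T. b. brucei. Both came from parallel assays in Hirumi-9 medium with 10% FCS at 37 °C and 5% CO₂, each n = 2.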

[8] = biological target: High affinity cGMP-specific 3',5'-cyclic phosphodiesterase 9A (Homo sapiens, UniProt O76083); assay: Inhibition of full length human recombinant PDE9A3 using [3H]-cAMP as substrate by scintillation proximity assay
[9] = biological target: cAMP and cAMP-inhibited cGMP 3',5'-cyclic phosphodiesterase 10A (Homo sapiens, UniProt Q9Y233); assay: Inhibition of full length human recombinant PDE10A using [3H]-cAMP as substrate by scintillation proximity assay
cAMP and cAMP-inhibited cGMP 3',5'-cyclic phosphodiesterase 10A, sequence (Q9Y233 whole entry): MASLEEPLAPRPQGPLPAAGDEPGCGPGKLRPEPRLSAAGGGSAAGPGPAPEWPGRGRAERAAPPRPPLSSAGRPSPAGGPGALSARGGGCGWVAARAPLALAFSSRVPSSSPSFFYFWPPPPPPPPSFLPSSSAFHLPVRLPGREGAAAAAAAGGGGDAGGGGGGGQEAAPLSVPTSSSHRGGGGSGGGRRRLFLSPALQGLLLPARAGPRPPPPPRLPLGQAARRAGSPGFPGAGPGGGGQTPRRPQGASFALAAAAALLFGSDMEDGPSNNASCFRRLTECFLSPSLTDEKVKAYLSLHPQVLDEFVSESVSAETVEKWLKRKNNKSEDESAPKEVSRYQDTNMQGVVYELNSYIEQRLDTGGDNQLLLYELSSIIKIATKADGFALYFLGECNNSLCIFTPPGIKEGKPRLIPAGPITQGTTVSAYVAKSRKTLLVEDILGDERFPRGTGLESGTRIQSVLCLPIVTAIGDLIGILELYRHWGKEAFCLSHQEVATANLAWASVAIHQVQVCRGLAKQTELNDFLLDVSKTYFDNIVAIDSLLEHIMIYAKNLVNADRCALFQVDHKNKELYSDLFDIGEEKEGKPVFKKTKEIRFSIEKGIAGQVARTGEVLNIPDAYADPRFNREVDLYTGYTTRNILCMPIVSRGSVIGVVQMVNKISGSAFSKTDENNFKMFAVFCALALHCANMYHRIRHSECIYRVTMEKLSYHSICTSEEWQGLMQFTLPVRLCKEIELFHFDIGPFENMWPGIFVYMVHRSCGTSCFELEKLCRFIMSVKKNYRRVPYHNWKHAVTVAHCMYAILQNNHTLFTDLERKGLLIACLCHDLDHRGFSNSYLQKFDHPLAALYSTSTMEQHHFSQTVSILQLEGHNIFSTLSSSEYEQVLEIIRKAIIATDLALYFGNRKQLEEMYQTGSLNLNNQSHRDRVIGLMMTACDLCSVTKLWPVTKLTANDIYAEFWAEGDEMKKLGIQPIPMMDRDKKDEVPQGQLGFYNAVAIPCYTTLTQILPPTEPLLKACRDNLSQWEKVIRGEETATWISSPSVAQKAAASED

[10] = Inhibition of Trypanosoma brucei PDEB2 using [3H]-cAMP as substrate after 15 mins by scintillation proximity assay
[11] = Inhibition of full length human recombinant PDE3A1 using [3H]-cAMP as substrate by scintillation proximity assay
[12] = biological target: T2, 3',5'-cyclic-AMP phosphodiesterase 4B; assay: Inhibition of full length human recombinant PDE4B2 using [3H]-cAMP as substrate by scintillation proximity assay
[13] = biological target: Dual specificity calcium/calmodulin-dependent 3',5'-cyclic nucleotide phosphodiesterase 1B (Homo sapiens, UniProt Q01064); assay: Inhibition of full length human recombinant PDE1B1 using [3H]-cAMP as substrate by scintillation proximity assay
Dual specificity calcium/calmodulin-dependent 3',5'-cyclic nucleotide phosphodiesterase 1B, sequence (Q01064 whole entry): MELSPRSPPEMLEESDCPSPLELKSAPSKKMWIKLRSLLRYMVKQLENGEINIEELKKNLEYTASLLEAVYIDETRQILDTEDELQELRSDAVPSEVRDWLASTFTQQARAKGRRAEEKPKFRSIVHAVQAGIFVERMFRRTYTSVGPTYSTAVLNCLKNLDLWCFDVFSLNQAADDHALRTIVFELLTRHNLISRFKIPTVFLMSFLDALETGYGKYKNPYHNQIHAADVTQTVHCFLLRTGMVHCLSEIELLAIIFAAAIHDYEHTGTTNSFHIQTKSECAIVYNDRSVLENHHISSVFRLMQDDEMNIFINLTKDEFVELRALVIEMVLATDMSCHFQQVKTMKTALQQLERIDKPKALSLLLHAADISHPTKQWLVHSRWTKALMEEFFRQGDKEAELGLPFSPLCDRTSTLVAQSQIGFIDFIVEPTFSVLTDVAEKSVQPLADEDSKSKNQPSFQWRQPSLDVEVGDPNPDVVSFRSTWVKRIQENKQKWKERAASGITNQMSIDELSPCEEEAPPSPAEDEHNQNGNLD

[14] = biological target: cGMP-dependent 3',5'-cyclic phosphodiesterase (Homo sapiens, UniProt O00408); assay: Inhibition of full length human recombinant PDE2A3 using [3H]-cAMP as substrate by scintillation proximity assay
[15] = biological target: 3',5'-cyclic-AMP phosphodiesterase 4D (Homo sapiens, UniProt Q08499); assay: Inhibition of full length human recombinant PDE4D3 using [3H]-cAMP as substrate by scintillation proximity assay
3',5'-cyclic-AMP phosphodiesterase 4D, sequence (Q08499 whole entry): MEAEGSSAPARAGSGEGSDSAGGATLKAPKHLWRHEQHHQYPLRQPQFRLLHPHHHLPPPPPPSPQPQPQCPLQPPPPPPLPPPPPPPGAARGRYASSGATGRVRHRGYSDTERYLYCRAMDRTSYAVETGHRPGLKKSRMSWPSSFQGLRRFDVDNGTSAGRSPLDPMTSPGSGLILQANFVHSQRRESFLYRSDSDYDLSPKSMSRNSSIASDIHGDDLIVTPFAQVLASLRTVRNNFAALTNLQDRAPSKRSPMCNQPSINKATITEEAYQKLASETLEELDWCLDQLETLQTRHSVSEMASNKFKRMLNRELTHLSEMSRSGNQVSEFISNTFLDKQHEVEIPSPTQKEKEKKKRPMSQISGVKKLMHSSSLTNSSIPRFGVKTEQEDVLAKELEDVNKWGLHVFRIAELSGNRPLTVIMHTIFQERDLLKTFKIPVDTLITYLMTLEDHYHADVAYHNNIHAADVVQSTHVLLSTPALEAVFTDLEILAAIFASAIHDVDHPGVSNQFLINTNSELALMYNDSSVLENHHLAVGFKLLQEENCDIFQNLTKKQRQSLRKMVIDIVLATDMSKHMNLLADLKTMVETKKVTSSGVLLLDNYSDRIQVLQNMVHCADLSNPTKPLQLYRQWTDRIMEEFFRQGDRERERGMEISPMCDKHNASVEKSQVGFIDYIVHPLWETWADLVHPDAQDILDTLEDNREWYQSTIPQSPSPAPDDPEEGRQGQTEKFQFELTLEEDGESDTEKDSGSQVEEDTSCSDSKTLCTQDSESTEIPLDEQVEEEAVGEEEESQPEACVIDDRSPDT

Trypanosoma brucei = assay: Antitrypanosomal activity against Trypanosoma brucei assessed as inhibition of parasite growth after 48 hrs by resazurin assay; assay type: functional, organism-based
[16] = biological target: High affinity cAMP-specific and IBMX-insensitive 3',5'-cyclic phosphodiesterase 8B (Homo sapiens, UniProt O95263); assay: Inhibition of full length human recombinant PDE8B using [3H]-cAMP as substrate by scintillation proximity assay
[17] = biological target: High affinity 3',5'-cyclic-AMP phosphodiesterase 7A (Homo sapiens, UniProt Q13946); assay: Inhibition of full length human recombinant PDE7A1 using [3H]-cAMP as substrate by scintillation proximity assay
High affinity 3',5'-cyclic-AMP phosphodiesterase 7A, sequence (Q13946 whole entry): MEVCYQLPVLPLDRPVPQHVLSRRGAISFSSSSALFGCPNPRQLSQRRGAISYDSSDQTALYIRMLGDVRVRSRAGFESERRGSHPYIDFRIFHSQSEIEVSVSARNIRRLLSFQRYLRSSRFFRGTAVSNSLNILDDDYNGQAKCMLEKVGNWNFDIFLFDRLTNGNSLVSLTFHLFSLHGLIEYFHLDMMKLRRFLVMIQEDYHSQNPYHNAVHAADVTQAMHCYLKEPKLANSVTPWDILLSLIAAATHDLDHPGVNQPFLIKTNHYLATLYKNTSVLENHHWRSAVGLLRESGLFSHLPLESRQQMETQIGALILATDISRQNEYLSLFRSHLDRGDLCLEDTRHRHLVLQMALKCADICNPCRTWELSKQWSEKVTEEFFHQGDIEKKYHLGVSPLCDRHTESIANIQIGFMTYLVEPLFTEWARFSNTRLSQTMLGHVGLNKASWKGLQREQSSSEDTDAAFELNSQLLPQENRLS

[18] = biological target: cGMP-specific 3',5'-cyclic phosphodiesterase (Homo sapiens, UniProt O76074); assay: Inhibition of full length human recombinant PDE5A1 using [3H]-cGMP as substrate by scintillation proximity assay
Method in brief: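 Radiolabelled cGMP substrate at 0.5 (final assay level). Scintillation proximity read-out of the full-length recombinant enzyme's hydrolytic activity, run in the presence of test compounds.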

[19] = biological target: Dual 3',5'-cyclic-AMP and -GMP phosphodiesterase 11A (Homo sapiens, UniProt Q9HCR9); assay: Inhibition of full length human recombinant PDE11A4 using [3H]-cAMP as substrate by scintillation proximity assay
Dual 3',5'-cyclic-AMP and -GMP phosphodiesterase 11A, sequence (Q9HCR9 whole entry): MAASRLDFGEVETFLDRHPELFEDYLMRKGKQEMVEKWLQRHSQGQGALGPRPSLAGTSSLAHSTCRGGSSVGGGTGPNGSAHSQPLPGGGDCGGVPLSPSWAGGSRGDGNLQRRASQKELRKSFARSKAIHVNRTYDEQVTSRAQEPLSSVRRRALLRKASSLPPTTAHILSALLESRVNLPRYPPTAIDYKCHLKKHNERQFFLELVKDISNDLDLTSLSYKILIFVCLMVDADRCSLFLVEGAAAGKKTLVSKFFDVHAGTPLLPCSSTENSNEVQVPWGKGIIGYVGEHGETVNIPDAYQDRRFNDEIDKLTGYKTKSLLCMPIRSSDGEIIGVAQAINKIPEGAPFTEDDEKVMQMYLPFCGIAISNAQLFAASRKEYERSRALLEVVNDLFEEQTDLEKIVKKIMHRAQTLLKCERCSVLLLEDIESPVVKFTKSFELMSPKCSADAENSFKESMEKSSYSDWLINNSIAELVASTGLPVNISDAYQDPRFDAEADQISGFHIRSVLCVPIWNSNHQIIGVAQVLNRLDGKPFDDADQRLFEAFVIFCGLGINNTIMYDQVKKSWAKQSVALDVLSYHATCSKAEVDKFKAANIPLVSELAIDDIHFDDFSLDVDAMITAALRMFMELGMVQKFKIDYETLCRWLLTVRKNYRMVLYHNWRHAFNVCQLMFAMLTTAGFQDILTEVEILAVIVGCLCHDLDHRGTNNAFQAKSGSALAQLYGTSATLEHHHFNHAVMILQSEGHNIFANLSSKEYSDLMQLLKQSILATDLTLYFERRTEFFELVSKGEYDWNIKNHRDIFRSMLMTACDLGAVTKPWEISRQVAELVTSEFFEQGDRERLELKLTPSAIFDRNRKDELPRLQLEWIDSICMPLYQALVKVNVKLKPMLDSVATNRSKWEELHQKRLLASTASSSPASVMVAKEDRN

Compound	EC50 [3]	IC50 [4]	IC50 [5]	CC50 [6]	selectivity ratio [7]	also measured
COc1cc(COc2cc(C3=NN(C4CCCCCC4)C(=O)[C@@H]4CC=CC[C@H]34)ccc2OC)cc(OC)c1 (racemic)	1000 nM	126 nM		12600 nM	12.6	
COc1ccc(C2=NN(C3CCCCCC3)C(=O)[C@@H]3CC=CC[C@H]23)cc1OCc1cccc(OC)c1OC (racemic)	1580 nM	79.4 nM		3980 nM	2.5	
COc1ccc(C2=NN(C3CCCCCC3)C(=O)[C@@H]3CC=CC[C@H]23)cc1OCCO (racemic)	2000 nM	100 nM		31600 nM	16	
COc1ccc(C2=NN(C3CCCCCC3)C(=O)[C@@H]3CC=CC[C@H]23)cc1OCc1ccccn1 (racemic)		100 nM				
COc1ccc(C2=NN(C3CCCCCC3)C(=O)[C@@H]3CC=CC[C@H]23)cc1OC (racemic)		316 nM	0.631 nM			Ratio IC50 [2]: 501
COc1ccc(C2=NN(C3CCCCCC3)C(=O)[C@@H]3CC=CC[C@H]23)cc1OCCCCOc1ccc(C(=O)O)cc1 (racemic)		316 nM	0.316 nM			Ratio IC50 [2]: 1000
COc1ccc(C2=NN(C3CCCCCC3)C(=O)[C@@H]3CC=CC[C@H]23)cc1 (racemic)		3980 nM				
COc1ccc(C2=NN(C3CCCCCC3)C(=O)[C@@H]3CCCC[C@H]23)cc1OC (racemic)		1580 nM				
COc1ccc(-c2nn(C3CCCCCC3)c(=O)c3ccccc23)cc1OC		> 10000 nM				
COc1ccc(C2=NN(C(C)C)C(=O)[C@@H]3CCCC[C@H]23)cc1OC (racemic)		2000 nM				
COc1ccc(C2=NN(C3CCCCCC3)C(=O)CC2)cc1OC		10000 nM				
COc1cccc(C2=NN(C3CCCCCC3)C(=O)[C@@H]3CC=CC[C@H]23)c1 (racemic)		100000 nM				
COc1ccc(C2=NNC(=O)[C@@H]3CC=CC[C@H]23)cc1OC (racemic)		12600 nM				
COc1ccc(C2=NN(C3CCCCCC3)C(=O)[C@@H]3CC=CC[C@H]23)cc1OCCCCOc1ccc(-c2nnn[nH]2)cc1 (racemic)	20 nM		0.631 nM	6310 nM		solubility [1]: 75 µM (≈ 43.9 µg/mL); IC50 [8]: > 10000 nM; IC50 [9]: 501 nM; IC50 [10]: 3 nM; pIC50 [10]: 8.5; pIC50 [11]: 6.9; IC50 [12]: 0.501 nM; IC50 [13]: 3980 nM; IC50 [14]: 6310 nM; IC50 [15]: 0.631 nM; IC50 (Trypanosoma brucei): 80 nM; IC50 [16]: 3980 nM; IC50 [17]: 3160 nM; IC50 [18]: 2000 nM; IC50 [19]: 2000 nM
COCCOc1cc(C2=NN(C3CCCCCC3)C(=O)[C@@H]3CC=CC[C@H]23)ccc1OC (racemic)	794 nM	79.4 nM		25100 nM	32	
COc1ccc(C2=NN(C3CCCCCC3)C(=O)[C@@H]3CC=CC[C@H]23)cc1OCc1ccncc1 (racemic)	1260 nM	158 nM		15800 nM	12.6	

The next lines start with results.

EC50 [3]	IC50 [4]	IC50 [5]	Compound	CC50 [6]	selectivity ratio [7]	also measured
251 nM	3.16 nM	0.501 nM	COc1ccc(C2=NN(C3CCCCCC3)C(=O)[C@@H]3CC=CC[C@H]23)cc1OCCCCOc1ccc(-c2nnn(C)n2)cc1 (racemic)	> 63100 nM	> 251	solubility [1]: < 2 µM; Ratio IC50 [2]: 6
501 nM	10 nM	0.631 nM	COc1ccc(C2=NN(C3CCCCCC3)C(=O)[C@@H]3CC=CC[C@H]23)cc1OCCCCOc1ccc(-c2nnnn2C)cc1 (racemic)	> 63100 nM	> 125	solubility [1]: < 2 µM; Ratio IC50 [2]: 16
200 nM	15.8 nM	1.58 nM	COc1ccc(C2=NN(C3CCCCCC3)C(=O)[C@@H]3CC=CC[C@H]23)cc1OCCCCn1cnc2ncncc21 (racemic)	39800 nM	200	Ratio IC50 [2]: 10
1000 nM	63.1 nM		COc1ccc(C2=NN(C3CCCCCC3)C(=O)[C@@H]3CC=CC[C@H]23)cc1OCCc1ccc(N(C)C)cc1 (racemic)	> 63100 nM	> 63	
1000 nM	12.6 nM	0.2 nM	COc1ccc(C2=NN(C3CCCCCC3)C(=O)[C@@H]3CC=CC[C@H]23)cc1OCCCCOc1ccc(-n2ccnc2)cc1 (racemic)	39800 nM	40	Ratio IC50 [2]: 63
5010 nM	63.1 nM		COc1ccc(C2=NN(C3CCCCCC3)C(=O)[C@@H]3CC=CC[C@H]23)cc1OCCCCCc1ccccc1 (racemic)	> 63100 nM	> 13	
1260 nM	63.1 nM		COc1ccc(CCOc2cc(C3=NN(C4CCCCCC4)C(=O)[C@@H]4CC=CC[C@H]34)ccc2OC)cc1 (racemic)	> 63100 nM	> 50	
